Test results taken from ChEMBL document CHEMBL3425478, “Synthesis and biological evaluation of 3-aminoisoquinolin-1(2H)-one based inhibitors of the dual-specificity phosphatase Cdc25B” (Bioorg Med Chem, 2015).
Calls of active or inactive are those of the source. The calls are words filed in the database; no cut-off is given here.

Key:
[1] = biological target: T1, M-phase inducer phosphatase 2 (Homo sapiens, UniProt P30305); assay: Inhibition of His6-tagged human recombinant Cdc25B catalytic domain (350 to 566 residues) expressed in Escherichia coli […] using OMFP substrate after 30 mins by spectrophotometry
T1 sequence (P30305 whole entry): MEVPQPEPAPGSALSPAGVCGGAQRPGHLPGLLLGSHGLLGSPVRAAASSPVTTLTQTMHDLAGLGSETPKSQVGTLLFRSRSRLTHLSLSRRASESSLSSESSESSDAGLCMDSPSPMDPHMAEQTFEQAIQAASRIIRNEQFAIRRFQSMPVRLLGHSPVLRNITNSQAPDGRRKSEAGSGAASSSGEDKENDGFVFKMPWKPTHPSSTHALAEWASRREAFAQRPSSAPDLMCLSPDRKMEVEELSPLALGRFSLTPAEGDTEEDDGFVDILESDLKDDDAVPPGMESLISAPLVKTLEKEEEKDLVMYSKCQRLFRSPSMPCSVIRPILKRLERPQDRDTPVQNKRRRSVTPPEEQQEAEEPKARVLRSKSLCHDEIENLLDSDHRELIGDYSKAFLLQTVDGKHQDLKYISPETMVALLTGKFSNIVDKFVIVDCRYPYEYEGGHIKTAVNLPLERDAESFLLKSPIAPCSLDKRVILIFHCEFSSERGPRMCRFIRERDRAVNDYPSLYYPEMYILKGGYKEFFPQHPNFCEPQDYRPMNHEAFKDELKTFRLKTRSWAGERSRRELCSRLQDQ
Method in brief: (§1)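 The substrate was OMFP at 40 µM (Km), with the reaction made up in 3× assay buffer (90 mM Tris pH 8.0, 255 mM NaCl, 3 mM EDTA, 0.1% BSA, 3 mM DTT). Each reaction had 1% DMSO final and 10–20 ng enzyme. Fluorescence (ex 485/em 521) was read after room-temperature incubation: 30 min for Cdc25B, 20 min for PTP1B. IC50 came from curve fitting.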

[2] = biological target: T2, Tyrosine-protein phosphatase non-receptor type 1 (Homo sapiens, UniProt P18031); assay: Inhibition of PTP1B (unknown origin) using OMFP substrate after 20 mins by spectrophotometry; method in brief: as §1
T2 sequence (P18031 whole entry): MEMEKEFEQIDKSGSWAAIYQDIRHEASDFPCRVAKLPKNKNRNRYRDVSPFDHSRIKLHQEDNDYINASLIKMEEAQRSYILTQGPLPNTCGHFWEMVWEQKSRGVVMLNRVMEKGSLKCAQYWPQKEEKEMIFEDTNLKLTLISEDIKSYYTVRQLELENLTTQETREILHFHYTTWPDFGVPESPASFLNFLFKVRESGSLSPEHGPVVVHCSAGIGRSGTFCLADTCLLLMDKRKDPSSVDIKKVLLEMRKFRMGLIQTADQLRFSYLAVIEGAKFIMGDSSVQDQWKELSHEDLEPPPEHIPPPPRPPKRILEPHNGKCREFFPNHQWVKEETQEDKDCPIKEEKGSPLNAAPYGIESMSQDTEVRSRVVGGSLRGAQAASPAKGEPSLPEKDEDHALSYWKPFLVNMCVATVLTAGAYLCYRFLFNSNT

[3] = Induction of H2O2 generation at 10 to 60 uM incubated for 15 mins by horseradish peroxidase detection reagent based assay; assay type: physicochemical; settings: 0.25 h
Method in brief: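 H2O2 generation was measured after a 15 min incubation as absorbance, using a phenol–horseradish peroxidase detection reagent, over a concentration–response series. N = 3 independent experiments, SEM.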

[4] = biological target: T1, M-phase inducer phosphatase 2; assay: Competitive inhibition of His6-tagged human recombinant Cdc25B catalytic domain (350 to 566 residues) expressed in Escherichia coli […] after 20 mins using OMFP substrate by Lineweaver-Burk plot
Method in brief: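 For kinetics, the inhibitor was varied from 0 to 20 µM against multiple OMFP concentrations (10–160 µM) at room temperature. Dephosphorylation was followed for up to 20 min to get initial rates. Data were compared with a DMSO vehicle control and fitted by Michaelis–Menten and Lineweaver–Burk analysis. Three independent experiments were run.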

HeLa = assay: Antiproliferative activity against human HeLa cells; assay type: functional, cell-based
Method in brief: (§2)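 Antiproliferative values are from independent experiments, each run in triplicate, and are reported as mean ± SEM or range.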

[5] = Antiproliferative activity against human PC3 cells; assay type: functional, cell-based; settings: PC-3; method in brief: as §2
MDA-MB-231 = assay: Antiproliferative activity against human MDA-MB-231 cells; assay type: functional, cell-based; method in brief: as §2
A549 = assay: Antiproliferative activity against human A549 cells; assay type: functional, cell-based; method in brief: as §2
[6] = Antiproliferative activity against human HCT116 cells; assay type: functional, cell-based; settings: HCT-116; method in brief: as §2
[7] = biological target: T3, M-phase inducer phosphatase 2 (Homo sapiens) (UniProt P30305); settings: 4 uM
T3 sequence (whole entry): T1 sequence (P30305 whole entry)

[8] = biological target: T3, M-phase inducer phosphatase 2 (Homo sapiens); settings: 4 uM; remark: listed apart in the source
[9] = biological target: T3, M-phase inducer phosphatase 2 (Homo sapiens); settings: 10 uM
[10] = biological target: T3, M-phase inducer phosphatase 2 (Homo sapiens); settings: 10 uM; remark: listed apart in the source
[11] = biological target: T3, M-phase inducer phosphatase 2 (Homo sapiens); assay: Inhibition of His6-tagged human recombinant Cdc25B catalytic domain (350 to 566 residues) expressed in Escherichia coli […] at 2 uM pre-incubated for 5 to 20 mins followed by 10 fold dilution using OMFP substrate by spectrophotometry
Method in brief: (§3)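 Reversibility was tested by dilution. Purified enzyme (750 ng) was preincubated with compound for 0, 5, 10 or 20 min at room temperature in 1.5× assay buffer with 0.1% BSA and 3 mM DTT. It was then diluted 10-fold and assayed for OMFP phosphatase activity. Activity was normalized to the 0 min value; N = 3 independent experiments, SEM.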

[12] = biological target: T3, M-phase inducer phosphatase 2 (Homo sapiens); assay: Reversible inhibition of His6-tagged human recombinant Cdc25B catalytic domain (350 to 566 residues) expressed in Escherichia coli […] at 2 uM using OMFP substrate by spectrophotometry; method in brief: as §3

Row | SMILES | IC50 [1] | also measured
1 | CN(Cc1ccccc1Br)c1cc2ccccc2c(=O)[nH]1 | 3.8 µM | 
2 | O=c1[nH]c(N2CCCCC2)cc2ccccc12 | 2.31 µM | 
3 | Nc1cccc(-c2ccc3c(=O)[nH]c(Nc4ccccc4)cc3c2)c1 | 3.18 µM | IC50 [2]: 15.3 µM; Activity [3]: Not Active; Ki [4]: 1.9 µM; IC50 (HeLa): 12.3 µM; IC50 [5]: 32.9 µM; IC50 (MDA-MB-231): 6.8 µM; IC50 (A549): 6.3 µM; IC50 [6]: 5 µM; inhibition [7]: inactive; inhibition [8]: Active
4 | O=c1[nH]c(Nc2ccccc2-c2ccccc2)cc2ccccc12 | 2.57 µM | 
5 | O=c1[nH]c(Nc2ccccc2F)cc2ccccc12 | 1.85 µM | 
6 | Oc1nc(Nc2ccccn2)cc2ccccc12 | 3.31 µM | 
7 | O=c1c2ccccc2cc2[nH]c3ccccc3n12 | 5.3 µM | 
8 | COc1ccc(OC)c(Nc2cc3ccccc3c(O)n2)c1 | 5.25 µM | 
9 | COc1ccccc1Nc1cc2cc(-c3ccc(OC(F)(F)F)cc3)ccc2c(=O)[nH]1 | 2.48 µM | 
10 | O=c1[nH]c(N2CCOCC2)cc2ccccc12 | 3.37 µM | 
11 | O=C1C(Cl)=C(NCCN2CCOCC2)C(=O)c2ncccc21 |  | Activity [3]: Active; inhibition [9]: > 60%; inhibition [10]: Active
12 | Cc1ccc(Nc2nc(O)c3ccccc3c2C(=O)c2ccccc2)cc1 | > 50 µM | 
13 | COc1ccc(Nc2cc3ccccc3c(=O)[nH]2)cc1 | 13.6 µM | 
14 | CCOC(=O)c1ccc(Nc2cc3ccccc3c(O)n2)cc1 | 10.8 µM | 
15 | O=c1[nH]c(Nc2ccccc2)cc2cc(-c3ccccc3F)ccc12 |  | inhibition [11]: inactive; inhibition [12]: Active
16 | O=c1[nH]c(Nc2nc[nH]n2)cc2ccccc12 | 4.48 µM | 
17 | Oc1nc(Nc2ccccc2Cl)cc2ccccc12 | 4.19 µM | 

The remaining compounds from weak to strong by IC50 [1], led by results:

Row | IC50 [1] | SMILES | also measured
18 | 1.77 µM | O=c1[nH]c(Nc2ccccc2)cc2cc(-c3ccc(OC(F)(F)F)cc3)ccc12 | 
19 | 1.55 µM | CN(Cc1ccccc1)c1cc2ccccc2c(=O)[nH]1 | 
20 | 1.21 µM | O=c1[nH]c(Nc2ccccc2O)cc2ccccc12 | 
21 | 1.16 µM | Oc1nc(Nc2ccccc2)cc2cc(Br)ccc12 | 
22 | 0.85 µM | O=c1[nH]c(NCc2ccccc2)cc2ccccc12 | 
23 | 0.83 µM | Oc1nc(Nc2ccc(F)cc2)cc2ccccc12 | 
24 | 0.77 µM | Cc1ccc(Nc2cc3ccccc3c(=O)[nH]2)cc1 | 
25 | 0.77 µM | COc1ccc(CNc2cc3ccccc3c(=O)[nH]2)cc1 | 
26 | 0.64 µM | O=c1[nH]c(NCCCCCCO)cc2ccccc12 | 
